ChEMBL document CHEMBL3351932, “Discovery of BI 207524, an indole diamide NS5B thumb pocket 1 inhibitor with improved potency for the potential treatment of chronic hepatitis C virus infection” (J Med Chem, 2014)

Legend:
[1] = Inhibition of HCV full-length NS5B polymerase; design: species or system Hepacivirus hominis
Summary of the method: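 Polymerase inhibition with full-length NS5B enzyme in a biochemical assay; IC50 averaged from duplicate measurements, at least two determinations.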

[2] = Inhibition of Hepatitis C virus genotype 1b Con1 NS5B RNA dependent RNA polymerase activity using Bright-Glo luciferase substrate by cell-based 1b luciferase reporter assay; design: species or system Hepatitis C virus (isolate Con1)
Summary of the method: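 Cell-based genotype 1b luciferase reporter replicon assay; EC50 determined in duplicate, values averaged over at least two determinations.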

[3] = Half life in human liver microsomes; type: ADME
[4] = Permeability across apical to basolateral side in human Caco2 cells; type: ADME, cell-based; conditions: Caco-2, read-out: permeability
[5] = Plasma concentration in rat at 4 mg/kg, po cassette dosing after 1 hr; type: ADME, organism-based; design: dose 4 mg/kg, route oral
Summary of the method: (§1)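 Cassette screen: mixture of 4 compounds, each at 4 mg/kg, dosed orally to 2 rats; plasma sampled at 1 h and 2 h, solid-phase extracted and quantified by HPLC-UV or LC/MS against calibration standards in blank plasma (LOQ 7 ng/mL).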

[6] = Plasma concentration in rat at 4 mg/kg, po cassette dosing after 2 hrs; type: ADME, organism-based; design: dose 4 mg/kg, route oral; summary of the method: as §1
[7] = Half life in rat liver microsomes; type: ADME
[8] = Dissociation constant, pKa of the compound; type: physicochemical
Summary of the method: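 pKa derived from pH titration curves.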

[9] = Cmax in rat at 10 mg/kg, po; type: ADME, organism-based; design: dose 10 mg/kg, route oral; conditions: in vivo
Summary of the method: (§2)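 Single-compound oral PK after overnight fast; 10 mg/kg given as suspension in 0.5% methylcellulose and 0.3% Tween-80, with or without 1% NMP as added solubilizer; N=3 per dose and route. Plasma kept on ice, centrifuged at 4°C, stored near -20°C, extracted by solid phase, quantified by HPLC-UV or LC/MS against blank-plasma standards (LOQ 7 ng/mL); non-compartmental analysis.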

[10] = AUC in rat at 10 mg/kg, po; type: ADME, organism-based; design: dose 10 mg/kg, route oral; conditions: plasma; summary of the method: as §2
[11] = Mean residence time in rat at 10 mg/kg, po; type: ADME, organism-based; design: dose 10 mg/kg, route oral; conditions: in vivo; summary of the method: as §2
[12] = Volume of distribution at steady state in rat at 2 mg/kg, iv; type: ADME, organism-based; design: dose 2 mg/kg, route intravenous; conditions: in vivo, read-out: Vdss
Summary of the method: (§3)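 Fasted animals dosed IV by bolus at 2 mg/kg in 70% PEG-400:30% water; N=3 per dose and route. Plasma separated at 4°C, stored near -20°C, solid-phase extracted, assayed by HPLC-UV or LC/MS with blank-plasma calibration (r2 > 0.99, LOQ 7 ng/mL); parameters from non-compartmental analysis.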

[13] = Clearance in rat at 2 mg/kg, iv; type: ADME, organism-based; design: dose 2 mg/kg, route intravenous; conditions: in vivo; summary of the method: as §3
[14] = Half life in rat at 2 mg/kg, iv; type: ADME, organism-based; design: dose 2 mg/kg, route intravenous; conditions: in vivo; summary of the method: as §3
[15] = Oral bioavailability in rat at 10 mg/kg; type: ADME, organism-based; conditions: in vivo; summary of the method: as §2
[16] = Ratio of drug level in rat liver to plasma after 6 hrs; type: ADME, cell-free
[17] = Cmax in dog at 10 mg/kg, po; type: ADME, organism-based, Canis lupus familiaris; design: dose 10 mg/kg, route oral; conditions: in vivo; summary of the method: as §2
[18] = Cmax in monkey at 10 mg/kg, po; type: ADME, organism-based, Macaca mulatta; design: dose 10 mg/kg, route oral; conditions: rhesus monkey, in vivo; summary of the method: as §2
[19] = AUC in dog at 10 mg/kg, po; type: ADME, organism-based, Canis lupus familiaris; design: dose 10 mg/kg, route oral; conditions: plasma; summary of the method: as §2
[20] = AUC in monkey at 10 mg/kg, po; type: ADME, organism-based, Macaca mulatta; design: dose 10 mg/kg, route oral; conditions: rhesus monkey, plasma; summary of the method: as §2
[21] = Mean residence time in dog at 10 mg/kg, po; type: ADME, organism-based, Canis lupus familiaris; design: dose 10 mg/kg, route oral; conditions: in vivo; summary of the method: as §2
[22] = Mean residence time in monkey at 10 mg/kg, po; type: ADME, organism-based, Macaca mulatta; design: dose 10 mg/kg, route oral; conditions: rhesus monkey, in vivo; summary of the method: as §2
[23] = Volume of distribution at steady state in dog at 2 mg/kg, iv; type: ADME, organism-based, Canis lupus familiaris; design: dose 2 mg/kg, route intravenous; conditions: in vivo, read-out: Vdss; summary of the method: as §3
Rhesus monkey [24] = experiment: Volume of distribution at steady state in monkey at 2 mg/kg, iv; type: ADME, organism-based, Macaca mulatta; design: dose 2 mg/kg, route intravenous; conditions: in vivo; summary of the method: as §3
[25] = Clearance in dog at 2 mg/kg, iv; type: ADME, organism-based, Canis lupus familiaris; design: dose 2 mg/kg, route intravenous; conditions: in vivo; summary of the method: as §3
Rhesus monkey [26] = experiment: Clearance in monkey at 2 mg/kg, iv; type: ADME, organism-based, Macaca mulatta; design: dose 2 mg/kg, route intravenous; conditions: in vivo; summary of the method: as §3
[27] = Half life in dog at 2 mg/kg, iv; type: ADME, organism-based, Canis lupus familiaris; design: dose 2 mg/kg, route intravenous; conditions: in vivo; summary of the method: as §3
Rhesus monkey [28] = experiment: Half life in monkey at 2 mg/kg, iv; type: ADME, organism-based, Macaca mulatta; design: dose 2 mg/kg, route intravenous; conditions: in vivo; summary of the method: as §3
[29] = Oral bioavailability in dog at 10 mg/kg; type: ADME, organism-based, Canis lupus familiaris; conditions: in vivo; summary of the method: as §2
[30] = Oral bioavailability in monkey at 10 mg/kg; type: ADME, organism-based, Macaca mulatta; conditions: rhesus monkey, in vivo; summary of the method: as §2
[31] = Inhibition of recombinant Hepatitis C virus genotype 1b Con1 NS5B RNA dependent RNA polymerase delta21; design: species or system Hepatitis C virus subtype 1b
Summary of the method: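 Biochemical polymerase assay with C-terminally truncated genotype 1b NS5B∆21; IC50 taken as mean of duplicates.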

Hepatitis C virus [32] = experiment: Antiviral activity against Hepatitis C virus genotype 1a by cell-based replicon assay; type: functional, Hepacivirus hominis; conditions: subtype 1a
Hepatitis C virus [33] = experiment: Antiviral activity against Hepatitis C virus genotype 1b by cell-based replicon assay; type: functional, Hepacivirus hominis
[34] = Cytotoxicity against human HuH7 cells assessed as cell viability by MTT assay; type: cell-based; conditions: Huh-7 cells, read-out: TC50 (the source's name)
Hepatitis C virus [35] = experiment: Antiviral activity against Hepatitis C virus genotype 1b assessed as shift in EC50 by cell-based replicon assay in presence of 40% human serum; type: functional, Hepacivirus hominis
[36] = Plasma protein binding in human; type: ADME, cell-free; conditions: read-out: PPB (converted)
[37] = Lipophilicity, log D of the compound at pH 7.4; type: physicochemical; conditions: buffer
[38] = Permeability across apical at pH6 to basolateral side at pH 7.4 in human Caco2 cells; type: ADME, cell-based; conditions: Caco-2, pH 6, read-out: permeability
Summary of the method: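 Caco-2 monolayer permeability measured apical to basolateral, apical side at pH 6.0 and basolateral at pH 7.4.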

Cytochrome P450 1A2 = biological target: T1, Cytochrome P450 1A2 (Homo sapiens, UniProt P05177); experiment: Inhibition of CYP1A2 (unknown origin); type: ADME
T1 sequence (P05177 whole entry): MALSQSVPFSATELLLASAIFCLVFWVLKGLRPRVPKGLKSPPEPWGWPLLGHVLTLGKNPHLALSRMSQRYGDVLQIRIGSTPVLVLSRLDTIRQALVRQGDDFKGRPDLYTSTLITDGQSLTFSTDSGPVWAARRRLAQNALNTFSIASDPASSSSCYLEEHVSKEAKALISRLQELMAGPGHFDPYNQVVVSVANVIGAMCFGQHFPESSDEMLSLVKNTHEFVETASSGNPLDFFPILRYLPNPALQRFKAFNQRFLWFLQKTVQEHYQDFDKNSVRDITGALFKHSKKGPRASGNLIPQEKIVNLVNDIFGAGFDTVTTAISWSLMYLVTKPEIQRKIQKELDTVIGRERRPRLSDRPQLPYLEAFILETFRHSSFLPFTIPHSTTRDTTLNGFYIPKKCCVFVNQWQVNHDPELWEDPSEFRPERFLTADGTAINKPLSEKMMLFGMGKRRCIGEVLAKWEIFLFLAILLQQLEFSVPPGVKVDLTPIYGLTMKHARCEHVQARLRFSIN

Cytochrome P450 2C9 = Cytochrome P450 2C9 (Homo sapiens, UniProt P11712); experiment: Inhibition of CYP2C9 (unknown origin); type: ADME
Cytochrome P450 2C19 = Cytochrome P450 2C19 (Homo sapiens, UniProt P33261); experiment: Inhibition of CYP2C19 (unknown origin); type: ADME
Cytochrome P450 2D6 = Cytochrome P450 2D6 (Homo sapiens, UniProt P10635); experiment: Inhibition of CYP2D6 (unknown origin); type: ADME
Cytochrome P450 3A4 = Cytochrome P450 3A4 (Homo sapiens, UniProt P08684); experiment: Inhibition of CYP3A4 (unknown origin); type: ADME
[39] = Inhibition of calf thymus DNA-dependent RNA polymerase; design: species or system Bos taurus
[40] = biological target: Voltage-gated inwardly rectifying potassium channel KCNH2 (Homo sapiens, UniProt Q12809); experiment: Inhibition of human ERG channel at 0.8 uM
Salmonella typhimurium = experiment: Mutagenic activity in Salmonella typhimurium by Ames test; type: toxicity, organism-based; conditions: salmonella enterica subsp. enterica serovar typhimurium
Summary of the method: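 Ames test run with and without metabolic activation at doses up to maximum solubility.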

Canis familiaris = experiment: Cardiotoxicity in dog assessed as electrocardiographic parameters up to 200 mg/kg; type: toxicity, organism-based, Canis lupus familiaris; design: dose 200 mg/kg; conditions: in vivo
[41] = Cardiotoxicity in guinea pig papillary muscles assessed as action potential duration at 90% repolarization

Sequence of Cytochrome P450 3A4 (P08684 whole entry): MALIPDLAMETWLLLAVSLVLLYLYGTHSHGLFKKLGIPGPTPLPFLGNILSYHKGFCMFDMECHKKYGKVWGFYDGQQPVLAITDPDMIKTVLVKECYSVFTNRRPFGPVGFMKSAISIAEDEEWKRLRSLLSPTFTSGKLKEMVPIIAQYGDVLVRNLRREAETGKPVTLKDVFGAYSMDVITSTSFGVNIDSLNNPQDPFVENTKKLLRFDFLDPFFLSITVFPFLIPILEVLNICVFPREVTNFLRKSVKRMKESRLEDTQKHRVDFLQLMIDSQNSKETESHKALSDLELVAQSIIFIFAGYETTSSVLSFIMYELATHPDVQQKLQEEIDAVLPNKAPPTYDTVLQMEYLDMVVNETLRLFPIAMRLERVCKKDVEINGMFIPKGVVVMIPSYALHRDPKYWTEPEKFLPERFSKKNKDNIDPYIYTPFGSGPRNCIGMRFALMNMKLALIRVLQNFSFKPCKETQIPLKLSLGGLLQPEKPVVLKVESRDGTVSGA
Sequence of Cytochrome P450 2C9 (P11712 whole entry): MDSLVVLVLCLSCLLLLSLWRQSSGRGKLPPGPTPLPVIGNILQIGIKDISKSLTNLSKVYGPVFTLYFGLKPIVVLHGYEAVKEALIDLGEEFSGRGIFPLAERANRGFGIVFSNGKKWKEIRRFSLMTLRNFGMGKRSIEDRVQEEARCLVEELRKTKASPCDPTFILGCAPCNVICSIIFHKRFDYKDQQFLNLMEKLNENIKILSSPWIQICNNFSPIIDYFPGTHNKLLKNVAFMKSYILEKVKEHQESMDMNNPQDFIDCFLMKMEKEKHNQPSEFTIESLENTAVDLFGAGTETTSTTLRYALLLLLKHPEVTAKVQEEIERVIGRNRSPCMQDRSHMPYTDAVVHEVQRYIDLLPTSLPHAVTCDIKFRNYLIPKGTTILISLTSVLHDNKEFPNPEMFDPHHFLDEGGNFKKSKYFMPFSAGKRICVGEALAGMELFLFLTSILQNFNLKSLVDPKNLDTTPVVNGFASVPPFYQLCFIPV
Sequence of Cytochrome P450 2C19 (P33261 whole entry): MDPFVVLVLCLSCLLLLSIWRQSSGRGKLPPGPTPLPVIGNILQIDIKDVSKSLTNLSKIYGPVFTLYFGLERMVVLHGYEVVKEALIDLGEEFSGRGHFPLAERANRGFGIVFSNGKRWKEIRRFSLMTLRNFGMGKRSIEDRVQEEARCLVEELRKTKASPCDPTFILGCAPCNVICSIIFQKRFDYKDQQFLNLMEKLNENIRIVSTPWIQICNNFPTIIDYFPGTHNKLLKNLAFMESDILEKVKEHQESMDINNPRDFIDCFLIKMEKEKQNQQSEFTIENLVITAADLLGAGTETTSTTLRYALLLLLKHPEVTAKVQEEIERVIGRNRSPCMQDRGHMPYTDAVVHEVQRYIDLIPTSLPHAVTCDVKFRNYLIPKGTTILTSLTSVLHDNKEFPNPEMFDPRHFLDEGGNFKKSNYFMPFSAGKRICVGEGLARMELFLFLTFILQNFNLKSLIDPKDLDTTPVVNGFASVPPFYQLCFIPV
Sequence of Voltage-gated inwardly rectifying potassium channel KCNH2 (Q12809 whole entry): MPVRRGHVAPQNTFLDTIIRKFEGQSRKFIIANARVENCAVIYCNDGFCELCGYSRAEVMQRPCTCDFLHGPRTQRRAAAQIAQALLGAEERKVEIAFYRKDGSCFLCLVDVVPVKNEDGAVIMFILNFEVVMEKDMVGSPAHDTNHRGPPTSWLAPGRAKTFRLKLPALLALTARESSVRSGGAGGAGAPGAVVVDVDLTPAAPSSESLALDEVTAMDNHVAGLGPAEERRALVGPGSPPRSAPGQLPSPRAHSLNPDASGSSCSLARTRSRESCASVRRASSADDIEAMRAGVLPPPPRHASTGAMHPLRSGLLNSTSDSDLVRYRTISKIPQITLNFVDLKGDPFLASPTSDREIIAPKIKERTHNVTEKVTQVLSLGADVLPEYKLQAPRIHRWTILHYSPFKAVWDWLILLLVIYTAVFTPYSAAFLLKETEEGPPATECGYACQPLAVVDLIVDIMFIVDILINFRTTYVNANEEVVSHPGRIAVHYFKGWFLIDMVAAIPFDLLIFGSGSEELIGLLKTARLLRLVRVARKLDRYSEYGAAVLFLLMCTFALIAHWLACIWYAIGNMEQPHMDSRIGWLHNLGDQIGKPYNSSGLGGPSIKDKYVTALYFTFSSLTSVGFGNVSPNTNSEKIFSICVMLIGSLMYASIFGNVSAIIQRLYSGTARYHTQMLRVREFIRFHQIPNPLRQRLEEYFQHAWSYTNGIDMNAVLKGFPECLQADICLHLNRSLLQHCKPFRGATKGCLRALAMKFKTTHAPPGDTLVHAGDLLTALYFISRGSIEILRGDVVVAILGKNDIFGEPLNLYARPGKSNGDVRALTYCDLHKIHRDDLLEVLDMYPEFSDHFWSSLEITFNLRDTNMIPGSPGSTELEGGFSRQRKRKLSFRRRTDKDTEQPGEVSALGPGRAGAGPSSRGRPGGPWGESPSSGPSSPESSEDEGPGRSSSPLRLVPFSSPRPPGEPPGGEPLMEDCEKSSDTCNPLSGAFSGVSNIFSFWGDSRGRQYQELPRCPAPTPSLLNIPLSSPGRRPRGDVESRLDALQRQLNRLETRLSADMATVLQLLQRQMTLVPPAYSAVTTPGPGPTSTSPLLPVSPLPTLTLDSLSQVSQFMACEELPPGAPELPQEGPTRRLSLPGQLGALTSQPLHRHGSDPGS
Sequence of Cytochrome P450 2D6 (P10635 whole entry): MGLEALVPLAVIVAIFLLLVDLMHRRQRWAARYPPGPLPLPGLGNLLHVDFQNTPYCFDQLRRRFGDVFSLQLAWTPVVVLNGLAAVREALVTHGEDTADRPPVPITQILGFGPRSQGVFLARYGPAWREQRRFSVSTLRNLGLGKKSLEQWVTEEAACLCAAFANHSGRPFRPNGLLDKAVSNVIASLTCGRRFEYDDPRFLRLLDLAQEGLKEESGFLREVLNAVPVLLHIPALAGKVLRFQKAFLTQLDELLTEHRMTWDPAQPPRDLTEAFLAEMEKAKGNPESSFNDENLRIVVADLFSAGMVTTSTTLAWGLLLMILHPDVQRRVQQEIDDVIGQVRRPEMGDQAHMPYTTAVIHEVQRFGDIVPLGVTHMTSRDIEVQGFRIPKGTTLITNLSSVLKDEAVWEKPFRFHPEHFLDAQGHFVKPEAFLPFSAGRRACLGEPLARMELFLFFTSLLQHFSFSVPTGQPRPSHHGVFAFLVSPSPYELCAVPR

CC(C)Oc1cc(NC(=O)C2(NC(=O)c3ccc4c(C5CCCC5)c(-c5ccccn5)n(C)c4c3)CCC2)ccc1/C=C/C(=O)O
IC50 [1]: 110 nM | EC50 [2]: 36 nM | half-life [3]: 1.9 h | Papp A→B [4]: 19 ×10⁻⁶ cm/s | concentration at 1 h [5]: 1300 nM | concentration at 2 h [6]: 800 nM

CCOc1cc(NC(=O)C2(NC(=O)c3ccc4c(C5CCCC5)c(-c5ncc(Br)cn5)n(C)c4c3)CCC2)ccc1/C=C/C(=O)O
IC50 [1]: 460 nM | EC50 [2]: 19 nM | half-life [3]: 2.57 h | half-life [7]: 1.73 h | Papp A→B [4]: 13 ×10⁻⁶ cm/s | concentration at 1 h [5]: 1800 nM | concentration at 2 h [6]: 2100 nM

CCOc1cc(NC(=O)C2(NC(=O)c3ccc4c(C5CCCC5)c(-c5ccc(Cl)cn5)n(C)c4c3)CCC2)ccc1/C=C/C(=O)O
IC50 [1]: 330 nM | EC50 [2]: 26 nM | half-life [3]: 1.35 h | half-life [7]: 1.73 h | Papp A→B [4]: 18 ×10⁻⁶ cm/s | concentration at 1 h [5]: 500 nM | concentration at 2 h [6]: 300 nM

CCOc1cc(NC(=O)C2(NC(=O)c3ccc4c(C5CCCC5)c(-c5ncc(Cl)cn5)n(C)c4c3)CCC2)ccc1/C=C/C(=O)O
IC50 [1]: 110 nM | EC50 [2]: 13 nM | half-life [3]: 1.7 h | half-life [7]: 1.73 h | Papp A→B [4]: 13 ×10⁻⁶ cm/s | pKa [8]: 6.5 | concentration at 1 h [5]: 3400 nM | concentration at 2 h [6]: 2300 nM | Cmax [9]: 6300 nM | AUC [10]: 19 µM·h | MRT [11]: 3.6 h | Vd [12]: 0.38 L/kg | clearance [13]: 2.6 mL/min/kg | half-life [14]: 2.4 h | bioavailability [15]: 19% | Kp at 6 h [16]: 5 | Cmax [17]: 8100 nM | Cmax [18]: 9600 nM | AUC [19]: 76 µM·h | AUC [20]: 53 µM·h | MRT [21]: 8 h | MRT [22]: 6.1 h | Vd [23]: 0.38 L/kg | Vdss (Rhesus monkey [24]): 0.6 L/kg | clearance [25]: 1 mL/min/kg | CL (Rhesus monkey [26]): 3.6 mL/min/kg | half-life [27]: 4.5 h | t1/2 (Rhesus monkey [28]): 3 h | bioavailability [29]: 29% | bioavailability [30]: 72% | IC50 [31]: 84 nM | EC50 (Hepatitis C virus [32]): 29 nM | EC50 (Hepatitis C virus [33]): 11 nM | CC50 [34]: 38000 nM | fold change (FC) (Hepatitis C virus [35]): 3.8 | fraction unbound [36]: 0.004 | logD [37]: 4.1 | Papp A→B [38]: 13 ×10⁻⁶ cm/s | IC50 (Cytochrome P450 1A2): > 30000 nM | IC50 (Cytochrome P450 2C9): 13500 nM | IC50 (Cytochrome P450 2C19): > 30000 nM | IC50 (Cytochrome P450 2D6): > 30000 nM | IC50 (Cytochrome P450 3A4): > 30000 nM | IC50 [39]: 70000 nM | inhibition (INH) [40]: Not Active | Activity (Salmonella typhimurium): Non-toxic | Activity (Canis familiaris): Non-toxic | Activity [41]: Non-toxic
